In ChEMBL document CHEMBL3112499, “Identification of potent CNS-penetrant thiazolidinones as novel CGRP receptor antagonists” (Bioorg Med Chem Lett, 2014):
pIC50, pKi: −log10 of the molar value.

Experiments:
[1] = molecular target: T1, Calcitonin gene-related peptide type 1 receptor (Homo sapiens, UniProt O60894+Q16602); experiment: Displacement of [125I]CGRP from CGRP receptor in human SK-N-MC cell membranes preincubated for 30 mins followed by radioligand addition measured after 2 hrs by liquid scintillation counting
T1 sequence (Q16602 whole entry, one chain of several): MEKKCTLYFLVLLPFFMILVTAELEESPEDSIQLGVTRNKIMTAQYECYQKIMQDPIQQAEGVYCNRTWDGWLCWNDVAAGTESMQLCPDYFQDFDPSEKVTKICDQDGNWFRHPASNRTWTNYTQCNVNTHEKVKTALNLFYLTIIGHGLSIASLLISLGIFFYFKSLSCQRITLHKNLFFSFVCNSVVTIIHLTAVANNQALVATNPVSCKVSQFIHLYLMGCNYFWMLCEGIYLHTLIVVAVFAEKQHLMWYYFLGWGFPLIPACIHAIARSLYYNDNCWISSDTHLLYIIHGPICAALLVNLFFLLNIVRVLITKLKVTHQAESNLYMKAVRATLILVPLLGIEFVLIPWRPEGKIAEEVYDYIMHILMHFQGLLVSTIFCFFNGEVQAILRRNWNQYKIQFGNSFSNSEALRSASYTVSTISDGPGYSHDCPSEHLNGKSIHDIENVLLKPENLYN

[2] = molecular target: T1, Calcitonin gene-related peptide type 1 receptor; experiment: Antagonist activity at CGRP receptor in human SK-N-MC cells assessed as inhibition of CGRP-stimulated cAMP production preincubated for 30 mins followed by CGRP addition measured after 3 hrs by beta-lactamase reporter gene-based FRET assay; type: functional, cell-based
Method in brief: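 SK-N-MC cells (endogenous CGRP receptor) transduced with retroviral cAMP-responsive-promoter β-lactamase reporter; 30,000 cells/well grown overnight in MEM+10% FBS, 37 °C, 5% CO2. Medium swapped to MEM+1% FBS with compound, 30 min pre-incubation; CGRP added (final 200 pM), 3 h at 37 °C. CCF4/AM FRET substrate added, 2 h at room temperature, fluorescence read; n ≥ 3.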

[3] = test system: Rattus norvegicus; experiment: AUC in rat at 30 mg/kg, po; type: ADME, organism-based, Plasma; set-up: dose 30 mg/kg, route oral; conditions: in vivo
Method in brief: (§1)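 Rats dosed at 30 mg/kg in 10% TPGS suspension; mean of n = 3.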

[4] = test system: Rattus norvegicus; experiment: Oral bioavailability in rat at 30 mg/kg; type: ADME, organism-based; conditions: in vivo; method in brief: as §1
[5] = test system: Rattus norvegicus; experiment: Cmax in rat at 30 mg/kg, po; type: ADME, organism-based; set-up: dose 30 mg/kg, route oral; conditions: in vivo; method in brief: as §1
[6] = test system: Rattus norvegicus; experiment: AUC in rat at 10 mg/kg, po; type: ADME, organism-based, Plasma; set-up: dose 10 mg/kg, route oral; conditions: in vivo
Method in brief: (§2)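 Rats dosed orally at 10 mg/kg, in suspension vehicle or in 40% PEG400/10% TPGS/water depending on compound; mean of n = 3.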

[7] = test system: Rattus norvegicus; experiment: Cmax in rat at 10 mg/kg, po; type: ADME, organism-based; set-up: dose 10 mg/kg, route oral; conditions: in vivo; method in brief: as §2
[8] = Ratio of drug level in brain to plasma in rat administered as iv bolus measured after 0.25 to 1 hr post dosing; type: ADME, organism-based; conditions: brain and plasma, read-out: BPR
Method in brief: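 Rats given an iv bolus; brain and plasma levels taken at 0.25 or 1 h post-dose to give the brain/plasma ratio; mean of n = 3.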

[9] = test system: Rattus norvegicus; experiment: Oral bioavailability in rat at 10 mg/kg; type: ADME, organism-based; conditions: in vivo; method in brief: as §2
[10] = test system: Rattus norvegicus; experiment: Cmax in po dosed rat; type: ADME, organism-based; set-up: route oral; conditions: in vivo
[11] = test system: Rattus norvegicus; experiment: AUC in po dosed rat; type: ADME, organism-based, Plasma; conditions: in vivo
[12] = Clearance in iv dosed rat; type: ADME, organism-based; conditions: in vivo
[13] = Oral bioavailability in rat; type: ADME, organism-based; conditions: in vivo

| pKi [1] | pIC50 [2] | Compound | also measured |
| --- | --- | --- | --- |
| 6.06 | 5.29 | O=C(CC1SC(c2ccccc2)N(C2CC2)C1=O)N1CCC(N2Cc3ccccc3NC2=O)CC1 (configuration not stated) |  |
| 7.35 | 6.08 | O=C(CC1SC(c2ccccc2)N(CC2CC2)C1=O)N1CCC(N2Cc3ccccc3NC2=O)CC1 (configuration not stated) |  |
| 7.19 | 6.49 | CCCCN1C(=O)C(CC(=O)N2CCC(N3Cc4ccccc4NC3=O)CC2)SC1c1ccccc1 (configuration not stated) |  |
| 7.49 | 6.43 | CC(C)CN1C(=O)C(CC(=O)N2CCC(N3Cc4ccccc4NC3=O)CC2)SC1c1ccccc1 (configuration not stated) |  |
| 5.73 | 5.12 | CC(C)(C)N1C(=O)C(CC(=O)N2CCC(N3Cc4ccccc4NC3=O)CC2)SC1c1ccccc1 (configuration not stated) |  |
| 6.12 | 5.34 | O=C(CC1SC(c2ccccc2)N(CC(F)(F)F)C1=O)N1CCC(N2Cc3ccccc3NC2=O)CC1 (configuration not stated) |  |
| 6.91 | 5.91 | COCCN1C(=O)C(CC(=O)N2CCC(N3Cc4ccccc4NC3=O)CC2)SC1c1ccccc1 (configuration not stated) |  |
| 6.52 | 5.31 | CCN(CC)CCN1C(=O)C(CC(=O)N2CCC(N3Cc4ccccc4NC3=O)CC2)SC1c1ccccc1 (configuration not stated) |  |
| 6.53 | 6.03 | CC(c1ccccc1)N1C(=O)C(CC(=O)N2CCC(N3Cc4ccccc4NC3=O)CC2)SC1c1ccccc1 (configuration not stated) |  |
| 7.06 | 6.15 | O=C(CC1SC(c2ccccc2)N(C2CCCCC2)C1=O)N1CCC(N2Cc3ccccc3NC2=O)CC1 (configuration not stated) |  |
| 7.17 | 6.28 | O=C(CC1SC(c2ccccc2)N(CC2CCCO2)C1=O)N1CCC(N2Cc3ccccc3NC2=O)CC1 (configuration not stated) |  |
| 8.05 | 6.60 | CC(C)(C)CN1C(=O)C(CC(=O)N2CCC(N3Cc4ccccc4NC3=O)CC2)SC1c1ccccc1 (configuration not stated) |  |
| 6.09 | 5.53 | O=C(CC1SC(c2ccccc2)N(c2ccccc2)C1=O)N1CCC(N2Cc3ccccc3NC2=O)CC1 (configuration not stated) |  |
| 7.25 | 6.12 | O=C(CC1SC(c2ccccc2)N(Cc2ccc(F)cc2)C1=O)N1CCC(N2Cc3ccccc3NC2=O)CC1 (configuration not stated) |  |
| 6.59 | 6.10 | O=C(CC1SC(c2ccccc2)N(Cc2cccnc2)C1=O)N1CCC(N2Cc3ccccc3NC2=O)CC1 (configuration not stated) |  |
| 6.69 | 5.86 | O=C(CC1SC(c2ccccc2)N(CCc2ccccn2)C1=O)N1CCC(N2Cc3ccccc3NC2=O)CC1 (configuration not stated) |  |
| 7.27 | 6.74 | CC(C)(C)CCN1C(=O)C(CC(=O)N2CCC(N3Cc4ccccc4NC3=O)CC2)SC1c1ccccc1F (configuration not stated) |  |
| 6.93 | 6.68 | CC(C)(C)CCN1C(=O)C(CC(=O)N2CCC(N3Cc4ccccc4NC3=O)CC2)SC1c1cccc(F)c1F (configuration not stated) |  |
| 7.52 | 6.72 | CC(C)(C)CCN1C(=O)C(CC(=O)N2CCC(N3Cc4ccccc4NC3=O)CC2)SC1c1ccc(F)cc1F (configuration not stated) |  |
| 7.23 | 6.77 | CC(C)(C)CCN1C(=O)C(CC(=O)N2CCC(N3Cc4ccccc4NC3=O)CC2)SC1c1c(F)cccc1F (configuration not stated) |  |
| 8.70 | 7.22 | CC(C)(C)CCN1C(=O)C(CC(=O)N2CCC(N3Cc4ccccc4NC3=O)CC2)SC1c1ccccc1N1CCNCC1 (configuration not stated) |  |
| 7.28 | 6.80 | CC(C)(C)CCN1C(=O)C(CC(=O)N2CCC(N3Cc4ccccc4NC3=O)CC2)SC1c1ccccc1N1CCOCC1 (configuration not stated) |  |
|  |  | CN1CCN(c2ccccc2C2SC(CC(=O)N3CCC(N4Cc5ccccc5NC4=O)CC3)C(=O)N2CCC(C)(C)C)CC1 (configuration not stated) | AUC [3]: 1600 ng·h/mL; F [4]: 53%; Cmax [5]: 260 ng/mL |

| pKi [1] | pIC50 [2] | Compound | also measured |
| --- | --- | --- | --- |
| 7.74 | 7.36 | CC(C)(C)CCN1C(=O)C(CC(=O)N2CCC(N3Cc4ccccc4NC3=O)CC2)SC1c1ccccc1N1CCC(O)CC1 (configuration not stated) |  |
| 8.15 | 7.07 | CC(C)(C)CCN1C(=O)C(CC(=O)N2CCC(N3Cc4ccccc4NC3=O)CC2)SC1c1ccccc1-n1ccnc1 (configuration not stated) |  |
| 7.40 | 7.21 | CC(C)(C)CCN1C(=O)C(CC(=O)N2CCC(N3Cc4ccccc4NC3=O)CC2)SC1c1ccccc1-n1cccn1 (configuration not stated) |  |
| 7.66 | 7.06 | CC(C)(C)CCN1C(=O)C(CC(=O)N2CCC(N3Cc4ccccc4NC3=O)CC2)SC1c1ccccc1-c1cccnc1 (configuration not stated) |  |
| 7.70 | 7.00 | CC(C)(C)CCN1C(=O)C(CC(=O)N2CCC(N3Cc4ccccc4NC3=O)CC2)SC1c1ccccc1-c1ccncc1 (configuration not stated) |  |
| 8.52 | 7.36 | CCCCN1CCN(c2ccccc2C2SC(CC(=O)N3CCC(N4Cc5ccccc5NC4=O)CC3)C(=O)N2CCC(C)(C)C)CC1 (configuration not stated) |  |
| 8.10 | 7.44 | CC(C)(C)CCN1C(=O)C(CC(=O)N2CCC(N3Cc4ccccc4NC3=O)CC2)SC1c1ccccc1N1CCN(CCO)CC1 (configuration not stated) |  |
| 8.70 | 7.72 | CN1CCN(c2ccccc2C2SC(CC(=O)N3CCC(N4CCc5ccccc5NC4=O)CC3)C(=O)N2CCC(C)(C)C)CC1 (configuration not stated) |  |
| 9.00 | 7.48 | CC(C)(C)CCN1C(=O)C(CC(=O)N2CCC(N3CCc4ccccc4NC3=O)CC2)SC1c1ccccc1N1CCNCC1 (configuration not stated) |  |
| 9.30 | 8.52 | CN1CCN(c2c(F)cccc2C2SC(CC(=O)N3CCC(N4CCc5ccccc5NC4=O)CC3)C(=O)N2CCC(C)(C)C)CC1 (configuration not stated) |  |
| 7.85 | 7.08 | CN1CCN(c2cc(F)ccc2C2SC(CC(=O)N3CCC(N4CCc5ccccc5NC4=O)CC3)C(=O)N2CCC(C)(C)C)CC1 (configuration not stated) |  |
| 7.85 | 7.14 | CN1CCN(c2ccc(F)cc2C2SC(CC(=O)N3CCC(N4CCc5ccccc5NC4=O)CC3)C(=O)N2CCC(C)(C)C)CC1 (configuration not stated) |  |
| 9.00 | 7.19 | CN1CCN(c2cccc(F)c2C2SC(CC(=O)N3CCC(N4CCc5ccccc5NC4=O)CC3)C(=O)N2CCC(C)(C)C)CC1 (configuration not stated) |  |
| 10.15 | 8.70 | CCN1CCN(c2c(F)cccc2C2SC(CC(=O)N3CCC(N4CCc5ccccc5NC4=O)CC3)C(=O)N2CCC(C)(C)C)CC1 (configuration not stated) |  |
| 10.70 | 9.00 | CC(C)N1CCN(c2c(F)cccc2C2SC(CC(=O)N3CCC(N4CCc5ccccc5NC4=O)CC3)C(=O)N2CCC(C)(C)C)CC1 (configuration not stated) | AUC [6]: 650 ng·h/mL; Cmax [7]: 120 ng/mL; Kp [8]: 1.51; F [9]: 32% |
|  |  | CC(C)(C)CCN1C(=O)[C@H](CC(=O)N2CCC(N3CCc4ccccc4NC3=O)CC2)S[C@@H]1c1cccc(F)c1N1CCN(C(C)(C)C)CC1 | AUC [6]: 530 ng·h/mL; Cmax [7]: 410 ng/mL; Kp [8]: 0.53; F [9]: 13% |
| 6.55 | 6.13 | CC(C)CCN(Cc1cc(Br)c(O)c(Br)c1)C(=O)CCC(=O)N1CCC(N2Cc3ccccc3NC2=O)CC1 |  |
| 6.69 | 5.35 | CN1C(=O)C(CC(=O)N2CCC(N3Cc4ccccc4NC3=O)CC2)SC1c1ccccc1 (configuration not stated) |  |
| 6.94 | 5.82 | CC(C)N1C(=O)C(CC(=O)N2CCC(N3Cc4ccccc4NC3=O)CC2)SC1c1ccccc1 (configuration not stated) |  |
| 7.49 | 6.43 | CC(C)CCN1C(=O)C(CC(=O)N2CCC(N3Cc4ccccc4NC3=O)CC2)SC1c1ccccc1 (racemic) |  |
|  |  | NCCCC[C@H](NC(=O)[C@@H](Cc1cc(Br)c(O)c(Br)c1)NC(=O)N1CCC(N2Cc3ccccc3NC2=O)CC1)C(=O)N1CCN(c2ccncc2)CC1 [OLCEGEPANT] | Cmax [10]: 870 ng/mL; AUC [11]: 260 ng·h/mL; clearance [12]: 65 mL/min/kg; Kp [8]: < 0.03; bioavailability [13]: < 1% |
|  |  | O=C(N[C@@H]1CC[C@@H](c2cccc(F)c2F)CN(CC(F)(F)F)C1=O)N1CCC(n2c(=O)[nH]c3ncccc32)CC1 [TELCAGEPANT] | AUC [6]: 3320 ng·h/mL; Cmax [7]: 550 ng/mL; Kp [8]: 0.03; F [9]: 45% |
